Source: ChEMBL document CHEMBL1938297, “Synthesis, radiofluorination and pharmacological evaluation of a fluoromethyl spirocyclic PET tracer for central σ1 receptors and comparison with fluoroalkyl homologs” (Bioorg Med Chem, 2012)

What was measured:
Brain [1] = assay: Biodistribution in CD1 mouse brain at 300 kBq, iv after 5 mins by gamma counting; type: ADME, organism-based; details: in vivo
How it was run: (§1)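 Female CD-1 mice received [18F]1 (300 kBq) i.v.; 3–6 animals per time point anesthetized at 5, 30, 60 or 120 min p.i., blood and urine collected, animals euthanized by cervical dislocation, organs dissected and weighed. Radioactivity counted in a calibrated gamma counter; % ID/g = tissue counts / initial dose counts / tissue weight; means with SD.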

Mus musculus [2] = assay: Biodistribution in CD1 mouse facial nucleus in brain saggital section at 24 MBq, iv at 45 mins by autoradiography; type: ADME, organism-based; details: in vivo, 0.75 h
How it was run: (§2)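 Female CD-1 mouse given [18F]1 (24 MBq) i.v. and sacrificed at 45 min. Brain hemispheres frozen in isopentane (−35 °C), cut into 12 µm sagittal cryosections, thaw-mounted, air-dried and exposed to 18F-sensitive storage phosphor screens. Anterior olfactory bulb served as nontarget region for target-to-nontarget ratios.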

Kidney [3] = assay: Biodistribution in CD1 mouse kidney at 300 kBq, iv after 120 mins by gamma counting; type: ADME, organism-based; details: in vivo, 2 h
How it was run: (§3)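 Female CD-1 mice received the 18F tracer iv at 300 kBq in 0.9% NaCl containing 5% ethanol; 3–6 animals per time point (5, 30, 60, 120 min p.i.). Animals anaesthetized, blood and urine collected, killed by cervical luxation, organs dissected and weighed, counted in calibrated gamma counter. %ID/g = tissue counts / initial dose counts / tissue weight; mean with SD.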

Muscle tissue [4] = assay: Biodistribution in CD1 mouse muscle at 300 kBq, iv after 120 mins by gamma counting; type: ADME, organism-based; details: in vivo, 2 h; how it was run: as §3
Cerebellum = assay: Biodistribution in CD1 mouse cerebellum at 300 kBq, iv after 30 mins by gamma counting; type: ADME, organism-based; details: in vivo, 0.5 h; how it was run: as §1
Brain [5] = assay: Drug metabolism in CD1 mouse brain homogenates assessed as radiometabolites at 191 MBq, iv after 60 mins by radio-HPLC/TLC analysis; type: ADME, organism-based; details: in vivo, 1 h
How it was run: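 Female CD-1 mice were injected with the radiotracer via the tail vein and killed at 30 or 60 min p.i. Whole brains (n = 2 per time) were homogenised in 50 mM TRIS–HCl pH 7.4 at 4 °C and extracted twice with ice-cold acetonitrile. Concentrated extracts were analysed by radio-HPLC and radio-TLC to give % parent versus radiometabolites.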

Lung [6] = assay: Biodistribution in CD1 mouse lung at 300 kBq, iv after 60 mins by gamma counting; type: ADME, organism-based; details: in vivo, 1 h; how it was run: as §3
[7] = Biodistribution in CD1 mouse intestinal content at 300 kBq, iv after 5 mins by gamma counting; type: ADME, organism-based, Intestine; details: in vivo; how it was run: as §3
Pancreas = assay: Biodistribution in CD1 mouse pancreas at 300 kBq, iv after 60 mins by gamma counting; type: ADME, organism-based; details: in vivo, 1 h; how it was run: as §3
Femur = assay: Biodistribution in CD1 mouse flushed femur at 300 kBq, iv after 5 mins by gamma counting; type: ADME, organism-based; details: in vivo; how it was run: as §1
[8] = Ratio of biodistribution in anterior olfactory bulb to facial nucleus in brain saggital section of CD1 mouse at 24 MBq, iv after 45 mins; type: ADME, organism-based; details: in vivo, 0.75 h
How it was run: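 Female CD-1 mouse given 24 MBq radiotracer i.v. and killed at 45 min. The brain hemispheres were frozen in isopentane (−35 °C), cut into 12 µm sagittal cryosections and exposed to 18F-sensitive phosphor screens. Regional uptake was expressed as a target-to-nontarget ratio, with the anterior olfactory bulb as the nontarget reference.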

Mus musculus [9] = assay: Biodistribution in CD1 mouse dorsolateral periaqueductal gray in brain saggital section at 24 MBq, iv at 45 mins by autoradiography; type: ADME, organism-based; details: in vivo, 0.75 h; how it was run: as §2
Mus musculus [10] = assay: Biodistribution in CD1 mouse thymus at 300 kBq, iv after 5 mins by gamma counting; type: ADME, organism-based; details: in vivo; how it was run: as §3
Mus musculus [11] = assay: Biodistribution in CD1 mouse eye at 300 kBq, iv after 60 mins by gamma counting; type: ADME, organism-based; details: in vivo, 1 h; how it was run: as §1
Brain [12] = assay: Biodistribution in CD1 mouse brain at 300 kBq, iv after 120 mins by gamma counting; type: ADME, organism-based; details: in vivo, 2 h; how it was run: as §1
[13] = Biodistribution in CD1 mouse intestinal content at 300 kBq, iv after 60 mins by gamma counting; type: ADME, organism-based, Intestine; details: in vivo, 1 h; how it was run: as §3
Mus musculus [14] = assay: Biodistribution in CD1 mouse large intestine at 300 kBq, iv after 60 mins by gamma counting; type: ADME, organism-based; details: in vivo, 1 h; how it was run: as §3
Heart [15] = assay: Biodistribution in CD1 mouse heart at 300 kBq, iv after 60 mins by gamma counting; type: ADME, organism-based; details: in vivo, 1 h; how it was run: as §3
Kidney [16] = assay: Biodistribution in CD1 mouse kidney at 300 kBq, iv after 60 mins by gamma counting; type: ADME, organism-based; details: in vivo, 1 h; how it was run: as §3
Striatum = assay: Biodistribution in CD1 mouse striatum in brain saggital section at 24 MBq, iv at 45 mins by autoradiography; type: ADME, organism-based; details: in vivo, 0.75 h
How it was run: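 Ex vivo autoradiography: female CD-1 mouse given 18F tracer iv (24 MBq), killed 45 min p.i.; brain hemispheres frozen in isopentane (−35 °C), 12 µm sagittal cryostat sections thaw-mounted, air-dried and exposed to 18F-sensitive phosphor screens. Regional uptake compared with anterior olfactory bulb as nontarget region (target-to-nontarget ratio).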

Mus musculus [17] = assay: Biodistribution in CD1 mouse eye at 300 kBq, iv after 5 mins by gamma counting; type: ADME, organism-based; details: in vivo; how it was run: as §1
Mus musculus [18] = assay: Biodistribution in CD1 mouse large intestine at 300 kBq, iv after 120 mins by gamma counting; type: ADME, organism-based; details: in vivo, 2 h; how it was run: as §3
Heart [19] = assay: Biodistribution in CD1 mouse heart at 300 kBq, iv after 30 mins by gamma counting; type: ADME, organism-based; details: in vivo, 0.5 h; how it was run: as §3
Mus musculus [20] = assay: Biodistribution in CD1 mouse adrenals at 300 kBq, iv after 5 mins by gamma counting; type: ADME, organism-based, Adrenal gland; details: in vivo; how it was run: as §1
Mus musculus [21] = assay: Biodistribution in CD1 mouse gonads at 300 kBq, iv after 60 mins by gamma counting; type: ADME, organism-based, Gonad; details: in vivo, 1 h; how it was run: as §1
[22] = Biodistribution in CD1 mouse urine at 300 kBq, iv after 30 mins by gamma counting; type: ADME, organism-based; details: in vivo, 0.5 h
How it was run: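 Female CD-1 mice received 300 kBq of the radiotracer i.v.; 3–6 animals per time point were anaesthetised at 5, 30, 60 or 120 min p.i. Blood and urine were collected, animals were killed by cervical dislocation, and organs were dissected and weighed. Activity was counted in a calibrated gamma counter and expressed as % injected dose per g wet tissue, mean with SD.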

Mus musculus [23] = assay: Biodistribution in CD1 mouse small intestine at 300 kBq, iv after 60 mins by gamma counting; type: ADME, organism-based; details: in vivo, 1 h; how it was run: as §3
Muscle tissue [24] = assay: Biodistribution in CD1 mouse muscle at 300 kBq, iv after 5 mins by gamma counting; type: ADME, organism-based; details: in vivo; how it was run: as §3
Mus musculus [25] = assay: Biodistribution in CD1 mouse fat at 300 kBq, iv after 120 mins by gamma counting; type: ADME, organism-based, Adipose tissue; details: in vivo, 2 h; how it was run: as §1
Mus musculus [26] = assay: Biodistribution in CD1 mouse adrenals at 300 kBq, iv after 120 mins by gamma counting; type: ADME, organism-based, Adrenal gland; details: in vivo, 2 h; how it was run: as §1
Mus musculus [27] = assay: Biodistribution in CD1 mouse gonads at 300 kBq, iv after 120 mins by gamma counting; type: ADME, organism-based, Gonad; details: in vivo, 2 h; how it was run: as §1
Mus musculus [28] = assay: Biodistribution in CD1 mouse fat at 300 kBq, iv after 30 mins by gamma counting; type: ADME, organism-based, Adipose tissue; details: in vivo, 0.5 h; how it was run: as §1
Mus musculus [29] = assay: Biodistribution in CD1 mouse thymus at 300 kBq, iv after 30 mins by gamma counting; type: ADME, organism-based; details: in vivo, 0.5 h; how it was run: as §3
Urinary bladder [30] = assay: Biodistribution in CD1 mouse bladder at 300 kBq, iv after 60 mins by gamma counting; type: ADME, organism-based; details: in vivo, 1 h; how it was run: as §1
Urinary bladder [31] = assay: Biodistribution in CD1 mouse bladder at 300 kBq, iv after 30 mins by gamma counting; type: ADME, organism-based; details: in vivo, 0.5 h; how it was run: as §1
Lung [32] = assay: Biodistribution in CD1 mouse lung at 300 kBq, iv after 120 mins by gamma counting; type: ADME, organism-based; details: in vivo, 2 h; how it was run: as §3

[18F]CC1OC2(CCN(Cc3ccccc3)CC2)c2ccccc21 (stereo unspecified)
Drug uptake (Brain [1]): 7.15 % ID/g
Drug uptake (Mus musculus [2]): Active
Drug uptake (Kidney [3]): 5.6 % ID/g
Drug uptake (Muscle tissue [4]): 1.16 % ID/g
Drug uptake (Cerebellum): 6.27 % ID/g
Drug metabolism (Brain [5]): Active
Drug uptake (Lung [6]): 8.32 % ID/g
Drug uptake [7]: 0.39 % ID/g
Drug uptake (Pancreas): 9.27 % ID/g
Drug uptake (Femur): 2.09 % ID/g
Ratio [8]: 1.34
Drug uptake (Mus musculus [9]): Active
Drug uptake (Mus musculus [10]): 3.61 % ID/g
Drug uptake (Mus musculus [11]): 0.87 % ID/g
Drug uptake (Brain [12]): 2.7 % ID/g
Drug uptake [13]: 0.32 % ID/g
Drug uptake (Mus musculus [14]): 0.92 % ID/g
Drug uptake (Heart [15]): 2.96 % ID/g
Drug uptake (Kidney [16]): 6.03 % ID/g
Drug uptake (Striatum): Active
Drug uptake (Mus musculus [17]): 1.89 % ID/g
Drug uptake (Mus musculus [18]): 1.46 % ID/g
Drug uptake (Heart [19]): 4.57 % ID/g
Drug uptake (Mus musculus [20]): 13.29 % ID/g
Drug uptake (Mus musculus [21]): 3.28 % ID/g
Drug uptake [22]: 46.35 % ID/g
Drug uptake (Mus musculus [23]): 23.46 % ID/g
Drug uptake (Muscle tissue [24]): 2.12 % ID/g
Drug uptake (Mus musculus [25]): 2.08 % ID/g
Drug uptake (Mus musculus [26]): 6.6 % ID/g
Drug uptake (Mus musculus [27]): 3.55 % ID/g
Drug uptake (Mus musculus [28]): 1.82 % ID/g
Drug uptake (Mus musculus [29]): 4.83 % ID/g
Drug uptake (Urinary bladder [30]): 1.42 % ID/g
Drug uptake (Urinary bladder [31]): 3.86 % ID/g
Drug uptake (Lung [32]): 6.82 % ID/g
